Measurements published in ChEMBL document CHEMBL4477254, “Synthesis and biological evaluation of some novel triazole hybrids of curcumin mimics and their selective anticancer activity against breast and prostate cancer cell lines” (Bioorg Med Chem Lett, 2016).
The source made the active and inactive calls. The calls are words filed in the database; no cut-off is given here.

Tests used:
MCF7 [1] = assay: Inhibition of colony formation in human MCF7 cells at 3 to 6 uM incubated for 24 hrs measured till day 7 by crystal violet staining based assay; assay type: functional, cell-based
In short: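 Cells were treated with a range of concentrations for 24 h. The medium was then replaced with complete medium and cells were grown for 7 days. Colonies were stained with 0.1% crystal violet.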

MCF7 [2] = assay: Cell cycle arrest in human MCF7 cells assessed as accumulation at S phase at 6 uM after 24 hrs by propidium iodide staining based flow cytometry (reference value: 34.03%); assay type: functional
In short: (§1)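 Cells treated 24 h with test compound, MCF-7 at various concentrations and PC-3 at various concentrations; cells harvested, stained with propidium iodide and acquired by flow cytometry for cell cycle phase distribution.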

MCF7 [3] = assay: Cell cycle arrest in human MCF7 cells assessed as accumulation at G2/M phase at 6 uM after 24 hrs by propidium iodide staining based flow cytometry (reference value: 20.30%); assay type: functional; in short: as §1
MCF7 [4] = assay: Increase in Bax expression in human MCF7 cells at 3 to 9 uM after 24 hrs by Western blot analysis; assay type: functional, cell-based
In short: (§2)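 MCF-7 or PC-3 cells treated with compound for 24 h, harvested; PCNA, Bax and Bcl-2 protein expression checked by Western blotting.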

MCF7 [5] = assay: Induction of morphological changes in human MCF7 cells assessed as decrease in cell number at 1 to 6 uM after 24 hrs by phase contrast microscopy; assay type: functional, cell-based
In short: (§3)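 Cells were exposed to a range of concentrations for 24 h. Cell number and morphology, including detachment from the surface, were assessed by phase-contrast microscopy at 10X magnification.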

[6] = Intrinsic hepatic clearance in liver microsomes (unknown origin) assessed per mg of protein at 5 ug/ml in presence of NADPH by UPLC analysis; assay type: ADME, Microsome; conditions: read-out: CLH (converted)
MCF7 [7] = assay: Induction of mitochondrial membrane depolarization in human MCF7 cells at 3 uM after 24 hrs by JC-1 staining based flow cytometry (reference value: 11%); assay type: functional
MCF7 [8] = assay: Induction of apoptosis in human MCF7 cells assessed as necrotic cells at 3 uM after 24 hrs by annexin V-FITC/propidium iodide staining based flow cytometry (reference value: 4.76%); assay type: functional
In short: (§4)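 Apoptosis by Annexin V-FITC/PI dual staining: MCF-7 cells treated 24 h at 3, 6 and 9 µM, then harvested, stained and acquired by flow cytometry; early apoptotic = AnnexinV+/PI−, live = AnnexinV−/PI−, necrotic = AnnexinV−/PI+.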

MCF7 [9] = assay: Induction of apoptosis in human MCF7 cells assessed as increase in early apoptotic cells after 24 hrs by annexin V-FITC/propidium iodide staining based flow cytometry; assay type: functional, cell-based; in short: as §4
[10] = Half life in liver microsomes (unknown origin) at 5 ug/ml in presence of NADPH by UPLC analysis; assay type: ADME, Microsome
MCF7 [11] = assay: Induction of apoptosis in human MCF7 cells assessed as early apoptotic cells at 3 uM after 24 hrs by annexin V-FITC/propidium iodide staining based flow cytometry (reference value: 7.36%); assay type: functional; in short: as §4
MCF7 [12] = assay: Cell cycle arrest in human MCF7 cells assessed as accumulation at G0/G1 phase at 9 uM after 24 hrs by propidium iodide staining based flow cytometry (reference value: 45.67%); assay type: functional; in short: as §1
MCF7 [13] = assay: Cell cycle arrest in human MCF7 cells assessed as accumulation at G2/M phase at 3 uM after 24 hrs by propidium iodide staining based flow cytometry (reference value: 20.30%); assay type: functional; in short: as §1
MCF7 [14] = assay: Induction of mitochondrial membrane depolarization in human MCF7 cells at 6 uM after 24 hrs by JC-1 staining based flow cytometry (reference value: 11%); assay type: functional
MCF7 [15] = assay: Induction of apoptosis in human MCF7 cells assessed as late apoptotic cells at 9 uM after 24 hrs by annexin V-FITC/propidium iodide staining based flow cytometry (reference value: 5.25%); assay type: functional; in short: as §4
MCF7 [16] = assay: Cell cycle arrest in human MCF7 cells assessed as accumulation at S phase at 3 uM after 24 hrs by propidium iodide staining based flow cytometry (reference value: 34.03%); assay type: functional; in short: as §1
MCF7 [17] = assay: Induction of apoptosis in human MCF7 cells assessed as viable cells at 6 uM after 24 hrs by annexin V-FITC/propidium iodide staining based flow cytometry (reference value: 82.63%); assay type: functional; conditions: MCF7, 24 h, read-out: Activity
In short: (§5)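 MCF-7 cells exposed to 3, 6 or 9 μM and PC-3 cells to 4.8 or 8.8 μM for 24 h, then harvested and dual-stained with Annexin V-FITC/PI and read by flow cytometry. Gates: live AnnexinV⁻/PI⁻, early apoptotic AnnexinV⁺/PI⁻, necrotic AnnexinV⁻/PI⁺.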

MCF7 [18] = assay: Decrease in PCNA levels in human MCF7 cells at 3 to 9 uM after 24 hrs by Western blot analysis; assay type: functional, cell-based; in short: as §2
MCF7 [19] = assay: Decrease in Bcl-2 expression in human MCF7 cells at 3 to 9 uM after 24 hrs by Western blot analysis; assay type: functional, cell-based; in short: as §2
PC-3 [20] = assay: Induction of apoptosis in human PC3 cells assessed as viable cells at 4.8 uM after 24 hrs by annexin V-FITC/propidium iodide staining based flow cytometry (reference value: 92.24%); assay type: functional; conditions: PC-3, 24 h, read-out: Activity; in short: as §5
PC-3 [21] = assay: Induction of morphological changes in human PC3 cells assessed as cell detachment at >8.8 uM after 24 hrs by phase contrast microscopy; assay type: functional, cell-based; in short: as §3
PC-3 [22] = assay: Induction of apoptosis in human PC3 cells assessed as increase in early apoptotic cells after 24 hrs by annexin V-FITC/propidium iodide staining based flow cytometry; assay type: functional, cell-based; in short: as §5
PC-3 [23] = assay: Induction of morphological changes in human PC3 cells at 2.4 to 8.8 uM after 24 hrs by phase contrast microscopy; assay type: functional, cell-based; in short: as §3
PC-3 [24] = assay: Induction of mitochondrial membrane depolarization in human PC3 cells at 4.8 uM after 24 hrs by JC-1 staining based flow cytometry (reference value: 4.51%); assay type: functional
PC-3 [25] = assay: Cell cycle arrest in human PC3 cells assessed as accumulation at S phase at 4.8 uM after 24 hrs by propidium iodide staining based flow cytometry (reference value: 25.01%); assay type: functional; in short: as §1
PC-3 [26] = assay: Decrease in PCNA levels in human PC3 cells at 4.8 to 8.8 uM after 24 hrs by Western blot analysis; assay type: functional, cell-based; in short: as §2
PC-3 [27] = assay: Cell cycle arrest in human PC3 cells assessed as accumulation at G0/G1 phase at 8.8 uM after 24 hrs by propidium iodide staining based flow cytometry (reference value: 72.73%); assay type: functional; in short: as §1
PC-3 [28] = assay: Induction of apoptosis in human PC3 cells assessed as necrotic cells at 4.8 uM after 24 hrs by annexin V-FITC/propidium iodide staining based flow cytometry (reference value: 2.52%); assay type: functional; in short: as §5
PC-3 [29] = assay: Induction of apoptosis in human PC3 cells assessed as late apoptotic cells at 8.8 uM after 24 hrs by annexin V-FITC/propidium iodide staining based flow cytometry (reference value: 0.80%); assay type: functional; in short: as §5
PC-3 [30] = assay: Induction of apoptosis in human PC3 cells assessed as early apoptotic cells at 4.8 uM after 24 hrs by annexin V-FITC/propidium iodide staining based flow cytometry (reference value: 4.44%); assay type: functional; in short: as §5
[31] = Elimination rate constant in liver microsomes (unknown origin) at 8 ug/ml measured up to 60 mins by UPLC analysis; assay type: ADME, Microsome
[32] = Intrinsic clearance in liver microsomes (unknown origin) assessed per mg of protein at 8 ug/ml in presence of NADPH by UPLC analysis; assay type: ADME, Microsome
PC-3 [33] = assay: Induction of apoptosis in human PC3 cells assessed as decrease in live cells after 24 hrs by annexin V-FITC/propidium iodide staining based flow cytometry; assay type: functional, cell-based; in short: as §5

**Q.** Which results are given for `O=C1/C(=C/c2ccccc2F)CN(Cc2cn(Cc3ccc(F)cc3)nn2)C/C1=C\c1ccccc1F`?
**A.** inhibition (MCF7 [1]): Active; Activity (MCF7 [2]): 44.43%; Activity (MCF7 [3]): 43.6%; Activity (MCF7 [4]): Active; Activity (MCF7 [5]): Active; CLint scaled at 5 ug/ml [6]: 317 L/h/kg; Activity (MCF7 [7]): 66.45%; Activity (MCF7 [8]): 6.18%; Activity (MCF7 [9]): Dose-dependent effect; half-life at 5 ug/ml [10]: 7.52 min; Activity (MCF7 [11]): 25.08%; Activity (MCF7 [12]): 2.22%; Activity (MCF7 [13]): 25.7%; Activity (MCF7 [14]): 85.6%; Activity (MCF7 [15]): 19.59%; Activity (MCF7 [16]): 36.03%; viability at 6 µM (MCF7 [17]): 50%; Activity (MCF7 [18]): Active; Activity (MCF7 [19]): Active

**Q.** Which results are given for `Cc1ccc(/C=C2\CN(Cc3cn(Cc4ccccc4F)nn3)C/C(=C\c3ccc(C)cc3)C2=O)cc1`?
**A.** viability at 4.8 µM (PC-3 [20]): 85.3%; Activity (PC-3 [21]): Active; Activity (PC-3 [22]): Dose-dependent effect; Activity (PC-3 [23]): Active; Activity (PC-3 [24]): 29.85%; Activity (PC-3 [25]): 21.02%; Activity (PC-3 [26]): Active; Activity (PC-3 [27]): 67.5%; Activity (PC-3 [28]): 0.91%; Activity (PC-3 [29]): 0.88%; Activity (PC-3 [30]): 13.02%; k el at 1 h, 8 ug/ml [31]: 0.000733 s⁻¹; CLint [32]: 87 µL/min/mg; Activity (PC-3 [33]): Dose-dependent effect
